Here are results for seven molecules from ChEMBL document CHEMBL1143930, “S-Euglobals: biomimetic synthesis, antileishmanial, antimalarial, and antimicrobial activities” (Bioorg Med Chem, 2008).

Molecules are shown by their SMILES. Converted amounts (≈) assume the structure as drawn. The source made the active and inactive calls. The rule behind the calls is not given here. Bounds are passed on as bounds.

Data set [1] in a line: Selectivity index, ratio of IC50 for african green monkey (Cercopithecus aethiops) Vero cells to IC50 for Plasmodium falciparum W2. Type of data set: functional. Put shortly:
(§1)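 The index is IC50 in Vero cells (Neutral Red, 48 h exposure) divided by IC50 against P. falciparum D6 or W2. For the parasite assay, infected erythrocytes at 2% parasitemia and 2% hematocrit in RPMI 1640 with 10% human serum were incubated 72 h at 37 C under 90% N2, 5% O2, 5% CO2. Parasite LDH was measured with Malstat plus NBT/PES at 650 nm.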

Data set [2] has as its system SK-MEL. As to the kind of experiment: Cytotoxicity against human SKMEL cells by neutral red assay. It counts as functional, cell-based. Put shortly:
(§2)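 Cells were seeded at 25,000 per well and incubated 24 h. Test samples were added at a range of concentrations, followed by a further 48 h incubation. Viable cells were quantified by Neutral Red uptake, and IC50 was read from dose curves of percent growth versus concentration.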

A further data set has as its system Leishmania donovani. Kind of data set: Antileishmanial activity against Leishmania donovani promastigotes after 48 hrs by Alamar blue assay. It counts as functional, organism-based. Put shortly: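 L. donovani promastigotes were grown in RPMI 1640 with 10% fetal calf serum at 26 C. A 3-day-old culture was diluted to 5 × 10^5 promastigotes/mL, and drug dilutions were made directly in the cell suspension. After 48 h at 26 C, growth was read by Alamar Blue fluorescence (ex 544/em 590 nm). IC50 and IC90 came from percent growth versus concentration curves.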
On the technique in general: Resazurin is reduced to fluorescent resorufin, in cell work by metabolically active cells.

Data set [3] in a line: Selectivity index, ratio of IC50 for african green monkey (Cercopithecus aethiops) Vero cells to IC50 for Plasmodium falciparum D6. Type of data set: functional. Put shortly:
as §1

Data set [4] is described as follows: Cytotoxicity against pig LLC-PK11 cells by neutral red assay. Type of data set: cell-based. To be noted: Sus scrofa. Put shortly: as §2
In data set [5] the test system is Plasmodium falciparum. As to the kind of experiment: Antimalarial activity against chloroquine-resistant Plasmodium falciparum W2 by LDH release. It counts as functional, organism-based. Put shortly: (§3)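 Infected red cells (W2 or D6), 2% parasitemia, 2% hematocrit, in RPMI 1640 with 10% human serum and 60 µg/mL amikacin, exposed to serial sample dilutions. Incubated 72 h at 37 C under 90% N2/5% O2/5% CO2. Parasite LDH measured with Malstat reagent (30 min, room temperature), then NBT/PES 1 h in dark, stopped with 5% acetic acid, read at 650 nm. IC50 from dose-response curves.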
A general note: Release of lactate dehydrogenase indicates damage to the cell membrane.

Data set [6] concerns SK-OV-3. As to the kind of experiment: Cytotoxicity against human SK-OV3 cells by neutral red assay. Type of data set: functional, cell-based. Put shortly:
as §2

For the next data set, the system named is Candida albicans. Kind of data set: Antifungal activity against Candida albicans. It counts as functional, organism-based. Put shortly:
(§4)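 Modified NCCLS broth microdilution. Samples in DMSO were serially diluted in 0.9% saline and tested in duplicate. Inocula were matched to the 0.5 McFarland standard by absorbance at 630 nm, then diluted in broth. Growth, solvent and media controls were included. Plates were read at 630 nm before and after incubation, and IC50 was taken from percent growth versus concentration.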

The subject of data set [7] is Vero. Kind of data set: Cytotoxicity against african green monkey Vero cells by neutral red assay. To be noted: chlorocebus sabaeus. It counts as cell-based. Put shortly:
as §2

The test system of another data set is Cryptococcus neoformans. As to the kind of experiment: Antifungal activity against Cryptococcus neoformans. It counts as functional, organism-based. Put shortly:
as §4

The subject of data set [8] is Plasmodium falciparum. Kind of data set: Antimalarial activity against chloroquine-sensitive Plasmodium falciparum D6 by LDH release assay. Type of data set: functional, organism-based. Put shortly:
as §3

In data set [9] the test system is KB. As to the kind of experiment: Cytotoxicity against human KB cells by neutral red assay up to 25 ug/mL. Type of data set: functional, cell-based. Put shortly:
as §2

For data set [10], the system named is BT-549. Kind of data set: Cytotoxicity against human BT549 cells by neutral red assay. Type of data set: functional, cell-based. Put shortly:
as §2

In a further data set the test system is Aspergillus fumigatus. As to the kind of experiment: Antifungal activity against Aspergillus fumigatus. Type of data set: functional, organism-based. Put shortly:
as §4

Data set [11] relates to SK-MEL. Kind of data set: Cytotoxicity against human SKMEL cells by neutral red assay up to 25 ug/mL. Type of data set: functional, cell-based. Put shortly:
as §2

Data set [12] deals with KB. Kind of data set: Cytotoxicity against human KB cells by neutral red assay. It counts as functional, cell-based. Put shortly:
as §2

The test system of the next data set is Staphylococcus aureus. Kind of data set: Antibacterial activity against methicillin-resistant Staphylococcus aureus. It counts as functional, organism-based. Put shortly:
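Modified NCCLS broth microdilution. Samples in DMSO serially diluted in 0.9% saline, tested in duplicate. Inoculum set against 0.5 McFarland standard by absorbance at 630 nm, then diluted in broth. Growth, solvent and media controls included. Plates read at 630 nm before and after incubation. IC50 from percent growth vs concentration; MIC = lowest concentration with no detectable growth.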

The nature of data set [13]: Cytotoxicity against pig LLC-PK11 cells by neutral red assay up to 25 ug/mL. It counts as cell-based, Sus scrofa. Put shortly: as §2
For data set [14], the system named is Vero. Kind of data set: Cytotoxicity against african green monkey Vero cells by neutral red assay up to 25 ug/mL. It counts as cell-based. To be noted: chlorocebus sabaeus. Put shortly: as §2
The test system of data set [15] is SK-OV-3. As to the kind of experiment: Cytotoxicity against human SK-OV3 cells by neutral red assay up to 25 ug/mL. It counts as functional, cell-based. Put shortly:
as §2

The test system of data set [16] is BT-549. As to the kind of experiment: Cytotoxicity against human BT549 cells by neutral red assay up to 25 ug/mL. Type of data set: functional, cell-based. Put shortly:
as §2

The IC50 is the point on the concentration scale where inhibition reaches its midpoint. As a reminder, the IC90 is the point of the concentration-response curve where the effect stands at 90%. Take `CC(C)C[C@@H]1C[C@@]2(CC[C@@H]3C[C@H]2C3(C)C)Oc2c(C=O)c(O)c(C=O)c(O)c21` [ROBUSTADIAL A]: the figures for the Selectivity index in [1] and in [3] were 6.8 and 4, respectively. In addition, the IC50 is over 25 µg/mL in the data set on SK-MEL [2]; 20 µg/mL (≈ 51.7 µM) with Leishmania donovani; 17 µg/mL (≈ 44 µM) in data set [4]; 2.8 µg/mL (≈ 7.24 µM) in the data set with Plasmodium falciparum [5]; over 25 µg/mL in the data set with SK-OV-3 [6]; 19 µg/mL (≈ 49.2 µM) in the data set on Vero [7]. In addition, the IC50 in the data set on Plasmodium falciparum [8] was 4.76 µg/mL (≈ 12.3 µM); in the data set on BT-549 [10], 19 µg/mL (≈ 49.2 µM). The molecule also came in with an IC90 in the data set on Leishmania donovani of 39 µg/mL (≈ 101 µM). In addition, the result in the data set on Candida albicans, in the data set with Cryptococcus neoformans, in the data set with KB [9] and in the data set with Aspergillus fumigatus was inactive.
Take `C[C@@H]1CC[C@H]2[C@@H](C)C(=O)O[C@@H]3O[C@@]4(C)CC[C@@H]1[C@]32OO4` [ARTEMISININ]: the values for the IC50 with Plasmodium falciparum [5] and in the data set on Plasmodium falciparum [8] were 0.0075 µg/mL (≈ 0.0266 µM) and 0.014 µg/mL (≈ 0.0496 µM), respectively.
As for `CC(C)CC(=O)c1c(O)c(C=O)c(O)c2c1O[C@@]1(CCO)[C@@H](C2)C[C@H]2C[C@@H]1C2(C)C`, the outcome in the data set on SK-MEL [11], in the data set on Candida albicans, in the data set with Cryptococcus neoformans and with Aspergillus fumigatus was inactive. The IC50 was 32 µg/mL (≈ 76.8 µM) in the data set on Leishmania donovani; over 25 µg/mL in data set [4]; over 25 µg/mL in the data set with KB [12]; over 25 µg/mL with SK-OV-3 [6]; 5 µg/mL (≈ 12 µM) in the data set on Staphylococcus aureus; over 25 µg/mL with Vero [7]. In addition, the IC50 in the data set with BT-549 [10] is over 25 µg/mL.
Regarding `CC(C)CC(=O)c1c(O)c(C=O)c(O)c2c1O[C@@]1(C)[C@H](CC[C@H]3[C@@H]1C3(C)C)C2`, the Activity result (in data set [13]; in the data set with Vero [14]) was “Not Active” throughout. The Selectivity index is listed as over 9.3 in data set [1] and over 7.4 in data set [3]. Moreover, the IC50 in the data set on SK-MEL [2] was 25 µg/mL (≈ 64.7 µM); with Leishmania donovani, 5.5 µg/mL (≈ 14.2 µM); in the data set with Plasmodium falciparum [5], 2.7 µg/mL (≈ 6.99 µM); in the data set with Plasmodium falciparum [8], 3.4 µg/mL (≈ 8.8 µM). Further, the 90% effect level in the data set with Leishmania donovani (IC90) was put at 28 µg/mL (≈ 72.4 µM). Further, the outcome with SK-OV-3 [15], in the data set with Candida albicans, with Cryptococcus neoformans, in the data set with KB [9], with Aspergillus fumigatus and in the data set with BT-549 [16] was inactive.
Turning to `COc1cccc2c1C(=O)c1c(O)c3c(c(O)c1C2=O)C[C@@](O)(C(=O)CO)C[C@@H]3O[C@H]1C[C@H](N)[C@H](O)[C@H](C)O1` [DOXORUBICIN], the IC50 in the data set with SK-MEL [2] turned out to be 0.6 µg/mL (≈ 1.1 µM); in data set [4], 0.5 µg/mL (≈ 0.92 µM); with KB [12], 0.9 µg/mL (≈ 1.66 µM); with SK-OV-3 [6], 0.75 µg/mL (≈ 1.38 µM); in the data set with BT-549 [10], 0.6 µg/mL (≈ 1.1 µM).
As a reminder, the MIC is the lowest concentration found to suppress growth. Regarding `CC(C)CC(=O)c1c(O)c(C=O)c2c(c1O)C[C@H]1C[C@H]3C[C@H](C3(C)C)[C@@]1(CCO)O2`, the half-inhibitory concentration (IC50) in the data set with SK-MEL [2] worked out at 25 µg/mL (≈ 60 µM); with Leishmania donovani, 9.5 µg/mL (≈ 22.8 µM); in [4], 25 µg/mL (≈ 60 µM); with KB [12], 20 µg/mL (≈ 48 µM); in the data set on SK-OV-3 [6] it was 25 µg/mL (≈ 60 µM); in the data set with Staphylococcus aureus, 1 µg/mL (≈ 2.4 µM). Besides, the IC50 was found to be 20 µg/mL (≈ 48 µM) in the data set on Vero [7] and 18.5 µg/mL (≈ 44.4 µM) in the data set with BT-549 [10]. The same molecule yielded an IC90 in the data set on Leishmania donovani of 33 µg/mL (≈ 79.2 µM). In addition, inhibition of growth with Staphylococcus aureus (MIC) required 5 µg/mL (≈ 12 µM). Besides, the result with Candida albicans, in the data set on Cryptococcus neoformans and in the data set on Aspergillus fumigatus was inactive.
As for `CC(C)C[C@H]1C[C@]2(CC[C@@H]3C[C@H]2C3(C)C)Oc2c(C=O)c(O)c(C=O)c(O)c21` [ROBUSTADIAL B], the Activity result (in data set [13]; with Vero [14]) was “Not Active” throughout. Besides, the Selectivity index in [1] is over 5.3; in data set [3], over 5.6. Also, the result in the data set with SK-MEL [11], in the data set on SK-OV-3 [15], with Candida albicans, in the data set with Cryptococcus neoformans, in the data set on KB [9] and with Aspergillus fumigatus was inactive. Also, the IC50 turned out to be 16 µg/mL (≈ 41.4 µM) with Leishmania donovani, 4.76 µg/mL (≈ 12.3 µM) in the data set on Plasmodium falciparum [5], 4.5 µg/mL (≈ 11.6 µM) in the data set on Plasmodium falciparum [8] and 25 µg/mL (≈ 64.7 µM) in the data set on BT-549 [10]. Also, the 90% effect level with Leishmania donovani (IC90) was put at 16 µg/mL (≈ 41.4 µM).
